ChEMBL document CHEMBL4350999, “Enhanced tumor retention of NTSR1-targeted agents by employing a hydrophilic cysteine cathepsin inhibitor” (Eur J Med Chem, 2019)
The source made the active and inactive calls. The calls are words filed in the database; no cut-off is given here.

Columns and labels:
[1] = Drug uptake in small intestine of SCID mouse xenografted with human HT-29 cells using 177Lu labelled compound at 0.37 MBq/mouse, iv co-treated with D-lysine at 40 mg/kg measured at 24 hrs by gamma counter analysis; format: ADME, organism-based; conditions: in vivo
Procathepsin L [2] = biological target: T1, Procathepsin L (Homo sapiens, UniProt P07711); assay: Inhibition of human liver cathepsin L using Z-Phe-Arg-AMC as substrate assessed as second order rate constant measured every 5 mins for 1 hr by fluorescence assay
Summary of the method: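 Human liver cathepsin L in acetate buffer pH 5.5 (340 mM sodium acetate, 60 mM acetic acid, 1 mM EDTA, 3 mM DTT). Conjugate 1–500 nM; Z-Phe-Arg-AMC 100 μM; 37 °C. […] Biological triplicate.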

Procathepsin L [3] = biological target: T1, Procathepsin L; assay: Binding affinity to human liver cathepsin L assessed as protein-conjugate adduct formation at 0.74 MBq incubated for 30 mins in presence of DOTA-beta-ala-[N-alpha-Me8, Dmt11, Tle12] NT6-13 using 177Lu labelled compound by SDS-PAGE analysis; conditions: 0.74 M
Summary of the method: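 Purified human liver CatB or CatL (3 nM) in 50 mM sodium acetate/1 mM EDTA pH 5.0 incubated 30 min with 177Lu conjugate (500,000 cpm) in Tris/MgCl2/DTT buffer pH 5.5, alone or with E-64 (10 μM) or N1 (20 μM). Mixtures heated 85 °C 2 min, run on 16% tris-glycine gel at 110 V for 90 min, and read by phosphor autoradiography.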

[4] = Drug retention in kidney lysates of mouse xenografted with human HT-29 cells assessed as macromolecule associated radioactivity at 29.6 MBq measured after 72 hrs using 177Lu labelled compound by gamma counter analysis relative to control; format: ADME, tissue-based; conditions: in vivo
Summary of the method: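 HT-29 xenograft mice given 800 μCi (29.6 MBq) 177Lu conjugate i.v. and killed at 72 h. Tumor, liver and kidney homogenized in RIPA with protease inhibitor and supernatants run on SDS-PAGE autoradiography. Other supernatant aliquots filtered through 10 kDa MWCO devices to give the % macromolecule-associated radioactivity; n = 3.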

Cathepsin B [5] = biological target: T2, Cathepsin B (Homo sapiens, UniProt P07858); assay: Binding affinity to cathepsin B in human HT-29 cells assessed as intracellular adduct formation at 0.74 MBq incubated for 4 hrs in presence of DOTA-beta-ala-[N-alpha-Me8, Dmt11, Tle12] NT6-13 using 177Lu labelled compound by SDS-PAGE analysis; format: cell-based; parameters: dose or concentration left out as unconfirmed
Summary of the method: (§1)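 HT-29 cells (1 × 10^6/well) incubated 4 h at 37 °C with 177Lu conjugate (20 μCi, 0.74 MBq) in 1 mL medium, with or without E-64 (10 μM) or NTSR1 peptide N1 (20 μM). Cells washed and refed; at set times cells pooled, RIPA-lysed with protease inhibitor. Lysates heated 85 °C 2 min, run on 16% tris-glycine SDS-PAGE, and phosphor autoradiography taken after 72 h exposure.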

[6] = Drug excretion in SCID mouse xenografted with human HT-29 cells using 177Lu labelled compound at 0.37 MBq/mouse, iv co-treated with D-lysine at 40 mg/kg measured at 24 hrs by gamma counter analysis; format: ADME, organism-based; conditions: in vivo
Summary of the method: (§2)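 Female SCID mice bearing s.c. flank HT-29 xenografts (5 × 10^6 cells in Matrigel, ~80 mm3). Given 10 μCi (0.37 MBq) 177Lu conjugate i.v. by tail vein; groups sacrificed at 4, 24, 72 h. Tissues weighed and gamma-counted as %ID/g, excretion as %ID; n = 5, mean ± SD. Blocking arms: colchicine 1 mg/kg i.p. beforehand, or D-lysine 40 mg/kg co-injected.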

[7] = Drug uptake in blood of SCID mouse xenografted with human HT-29 cells using 177Lu labelled compound at 0.37 MBq/mouse, iv co-treated with D-lysine at 40 mg/kg measured at 24 hrs by gamma counter analysis; format: ADME, organism-based; conditions: in vivo; summary of the method: as §2
[8] = Drug uptake in large intestine of SCID mouse xenografted with human HT-29 cells using 177Lu labelled compound at 0.37 MBq/mouse, iv co-treated with D-lysine at 40 mg/kg measured at 24 hrs by gamma counter analysis; format: ADME, organism-based; conditions: in vivo
Summary of the method: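 Female SCID mice bore s.c. HT-29 xenografts (5 × 10^6 cells in Matrigel, about 80 mm3). D-lysine 40 mg/kg was co-injected i.v. with 10 μCi (0.37 MBq) of purified 177Lu-conjugate. Tissues were harvested at 24 h, weighed and gamma-counted, reported as %ID/g; mean ± SD, n = 5.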

[9] = Drug excretion in SCID mouse xenografted with human HT-29 cells pretreated for 1 hr with colchicine at 1 mg/kg, ip followed by 177Lu labelled compound at 0.37 MBq/mouse, iv measured at 24 hrs by gamma counter analysis; format: ADME, organism-based; conditions: in vivo; summary of the method: as §2
[10] = Ratio of drug uptake in SCID mouse xenograted with human HT-29 cells assessed as tumour retention to drug uptake in kidney of SCID mouse xenografted with human HT-29 cells cotreated with D-lysine at 40 mg/kg measured after 24 hrs using 177Lu labelled compound; format: ADME, organism-based, Tumor/Kidney; conditions: in vivo
Summary of the method: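 HT-29 s.c. xenografts in female SCID mice. 177Lu conjugate given i.v. by tail vein at 10 μCi (0.37 MBq)/mouse, co-injected with D-lysine 40 mg/kg. Tissues were taken at 24 h, weighed and gamma counted. Uptake expressed as %ID/g (n = 5, mean ± SD); tumor-to-tissue ratios derived from these values.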

[11] = Drug uptake in liver of SCID mouse xenografted with human HT-29 cells pretreated for 1 hr with colchicine at 1 mg/kg, ip followed by 177Lu labelled compound at 0.37 MBq/mouse, iv measured at 24 hrs by gamma counter analysis; format: ADME, organism-based; conditions: in vivo
Summary of the method: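 HT-29 flank xenografts in female SCID mice (5 × 10^6 cells in Matrigel, about 80 mm3). Colchicine 1 mg/kg was given i.p. before a tail-vein injection of 10 μCi (0.37 MBq) of purified 177Lu-conjugate. Tissues were taken at 24 h, weighed and gamma-counted as %ID/g; mean ± SD, n = 5.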

[12] = Drug retention in liver lysates of mouse xenografted with human HT-29 cells assessed as macromolecule associated radioactivity at 29.6 MBq co-treated with D-lysine measured after 72 hrs using 177Lu labelled compound by gamma counter analysis relative to control; format: ADME, tissue-based; conditions: in vivo
Cathepsin B [13] = biological target: T2, Cathepsin B; assay: Binding affinity to cathepsin B in human HT-29 cells assessed as intracellular adduct formation at 0.74 MBq incubated for 4 hrs in presence of E-64 using 177Lu labelled compound by SDS-PAGE analysis; format: cell-based; parameters: dose or concentration left out as unconfirmed; summary of the method: as §1
[14] = Drug retention in human HT-29 cells assessed as increase in mean fluorescence intensity at 5 uM incubated for 2 hrs and measured at 2 to 4 hrs using natEu labelled compound by lysotracker green staining based confocal microscopic analysis; format: ADME, cell-based; conditions: ht-29, 2 h
Summary of the method: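 HT-29 cells (1.25 × 10^5/well) loaded with natEu conjugate (5 μM), washed, then chased in fresh medium up to 24 h. Lysotracker Green (100 nM) applied 2 h before each read; cells fixed and imaged confocally at 405/488 nm. Per-cell mean fluorescence and Lysotracker co-localization quantified.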

Cathepsin B [15] = biological target: T2, Cathepsin B; assay: Inhibition of human liver cathepsin B assessed as pseudo Michaelis-Menten constant at 10 nM using varying levels of Z-Arg-Arg-AMC as substrate measured every 5 mins for 1 hr by fluorescence assay

T1 sequence (P07711 114-333 limits assumed): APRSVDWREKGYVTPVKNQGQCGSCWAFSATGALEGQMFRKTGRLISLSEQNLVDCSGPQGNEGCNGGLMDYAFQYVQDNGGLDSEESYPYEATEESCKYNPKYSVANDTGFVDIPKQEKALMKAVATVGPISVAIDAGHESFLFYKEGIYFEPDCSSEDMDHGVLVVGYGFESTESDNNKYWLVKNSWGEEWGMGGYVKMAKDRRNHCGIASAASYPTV

Row | SMILES | Drug uptake [1] [% ID/g] | K (Procathepsin L [2]) [M⁻¹ s⁻¹] | Activity (Procathepsin L [3]) | Drug uptake [4] [%] | Activity (Cathepsin B [5]) | Drug excretion [6] [%ID] | Drug uptake [7] [% ID/g] | Drug uptake [8] [% ID/g] | Drug excretion [9] [%ID] | Ratio [10] | Drug uptake [11] [% ID/g] | Drug uptake [12] [%] | Activity (Cathepsin B [13]) | Drug uptake [14] | K (Cathepsin B [15]) [µM]
1 | Cc1cc(O)cc(C)c1C[C@H](NC(=O)[C@@H]1CCCN1C(=O)[C@H](CCCNC(=N)N)NC(=O)[C@H](CCCNC(=N)N)N(C)C(=O)[C@@H]1CCCN1C(=O)[C@H](CCCCN)NC(=O)[C@@H](CO)NC(=O)[C@@H](CO)NC(=O)[C@@H](CO)NC(=O)[C@H](Cc1cn(CCNC(=O)[C@H](CCCNC(=N)N)NC(=O)[C@H](CC(C)C)NC(=O)C2OC2C(=O)O)nn1)NC(=O)CN1CCN(CC(=O)O)CCN(CC(=O)O)CCN(CC(=O)O)CC1)C(=O)N[C@H](C(=O)N[C@@H](CC(C)C)C(=O)O)C(C)(C)C (stereo not given in full) | 1.47 | 24000 | Active | 80 | inactive | 83 | 0.02 | 0.8 | 85 | 0.2 | 1.4 | 80 | Active | Not Active | –
2 | Cc1cc(O)cc(C)c1C[C@H](NC(=O)[C@@H]1CCCN1C(=O)[C@H](CCCNC(=N)N)NC(=O)[C@H](CCCNC(=N)N)N(C)C(=O)[C@@H]1CCCN1C(=O)[C@H](CCCCN)NC(=O)[C@@H](CO)NC(=O)[C@@H](CO)NC(=O)[C@@H](CO)NC(=O)[C@H](Cc1cn(CCNC(=O)[C@H](CCCNC(=N)N)NC(=O)[C@H](CC(C)C)NC(=O)CCC(=O)O)nn1)NC(=O)CN1CCN(CC(=O)O)CCN(CC(=O)O)CCN(CC(=O)O)CC1)C(=O)N[C@H](C(=O)N[C@@H](CC(C)C)C(=O)O)C(C)(C)C | – | – | – | – | – | – | – | – | – | – | – | – | – | – | 182
